From ChEMBL document CHEMBL4689842, “EUbOPEN Chemogenomics Library wave 1” (2021)
Several values for one entry are separate records, joined by “and”; a condition that tells them apart may be missing. Equal entries are not always repeated.

Experiments:
Format in all cases: toxicity, cell-based
Fibroblast [1] = assay: Multiplex assay against human fibroblast; conditions: 1 µM, compound concentration 1 uM
Method in brief: (§1)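 Tubulin, mitochondrial-mass and membrane-permeability phenotypes are per cents of healthy-nucleus cells. Cells were gated by CellPathfinder machine learning into Hoechst high-intensity objects or normal cells, normal cells into healthy, pyknosed or fragmented nuclei, and pyknosed cells into mitotic or apoptotic. Before that, live cells stained at seeding with Hoechst33342, BioTracker Green Microtubule Cytoskeleton Dye, MitoTracker Red and Annexin V Alexa Fluor 680 were imaged on a CQ1 microscope at 37°C and 5% CO2 after compound addition.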

HEK-293T [2] = assay: Multiplex assay against HEK293T; conditions: human, 1 µM, compound concentration 1 uM; method in brief: as §1
U2OS [3] = assay: Multiplex assay against U2OS; conditions: human, 1 µM, compound concentration 1 uM; method in brief: as §1
HEK-293T [4] = assay: Incucyte cell viability with HEK293T; conditions: human, 10 µM, compound concentration 10 uM; also: filed as whole numbers so only -1 and 0 and 1 occur
Fibroblast [5] = assay: Incucyte cell viability with human fibroblast; conditions: 10 µM, compound concentration 10 uM; also: filed as whole numbers so only -1 and 0 and 1 occur
U2OS [6] = assay: Incucyte cell viability with U2OS; conditions: human, 10 µM, compound concentration 10 uM; also: filed as whole numbers so only -1 and 0 and 1 occur
[7] = 6 h, replicate number 1, timepoint 6 hours
[8] = 12 h, replicate number 1, timepoint 12 hours
[9] = 18 h, replicate number 1, timepoint 18 hours
[10] = 24 h, replicate number 1, timepoint 24 hours

FC(F)c1nc2ccccc2n1-c1nc(N2CCOCC2)nc(N2CCOCC2)n1 [ZSTK-474]
Population Apoptotic (%) (Fibroblast [1]; 12 h, replicate 1): 75% and 78% | Population Fragmented Nuclei (%) (Fibroblast [1]; 12 h, replicate 1): 31% and 20% | Population Healthy Nuclei (%) (Fibroblast [1]; 12 h, replicate 1): 54% and 67% | Population Hoechst High Intensity Objects (%) (Fibroblast [1]; 12 h, replicate 1): 15% and 11% | Population Mitochondria Different-Phenotype (%) (Fibroblast [1]; 12 h, replicate 1): 3% and 1% | Population Mitotic Cells (%) (Fibroblast [1]; 12 h, replicate 1): 25% and 21% | Population Normal (%) (Fibroblast [1]; 12 h, replicate 1): 84% and 88% | Population Pyknosed Nuclei (%) (Fibroblast [1]; 12 h, replicate 1): 14% and 11% | Total Cell Count (Fibroblast [1]; 12 h, replicate 1): 268 and 222 | Population Fragmented Nuclei (%) (Fibroblast [1]; 12 h, replicate 2): 71% and 55% | Population Healthy Nuclei (%) (Fibroblast [1]; 12 h, replicate 2): 26% and 37% | Population Hoechst High Intensity Objects (%) (Fibroblast [1]; 12 h, replicate 2): 40% and 37% | Population Membrane Permeable-Phenotype (%) (Fibroblast [1]; 12 h, replicate 2): 0% and 6% | Population Mitochondria Different-Phenotype (%) (Fibroblast [1]; 12 h, replicate 2): 14% and 26% | Population Mitotic Cells (%) (Fibroblast [1]; 12 h, replicate 2): 100% and 66% | Population Normal (%) (Fibroblast [1]; 12 h, replicate 2): 59% and 62% | Total Cell Count (Fibroblast [1]; 12 h, replicate 2): 88 and 64 | Population Apoptotic (%) (Fibroblast [1]; 24 h, replicate 1): 63% and 76% | Population Fragmented Nuclei (%) (Fibroblast [1]; 24 h, replicate 1): 24% and 22% | Population Healthy Nuclei (%) (Fibroblast [1]; 24 h, replicate 1): 61% and 64% | Population Hoechst High Intensity Objects (%) (Fibroblast [1]; 24 h, replicate 1): 12% | Population Membrane Permeable-Phenotype (%) (Fibroblast [1]; 24 h, replicate 1): 3% and 1% | Population Mitotic Cells (%) (Fibroblast [1]; 24 h, replicate 1): 36% and 24% | Population Normal (%) (Fibroblast [1]; 24 h, replicate 1): 87% | Population Pyknosed Nuclei (%) (Fibroblast [1]; 24 h, replicate 1): 14% and 12% | Population Tubulin-Different-Phenotype (%) (Fibroblast [1]; 24 h, replicate 1): 18% and 0% | Total Cell Count (Fibroblast [1]; 24 h, replicate 1): 235 and 226 | Population Apoptotic (%) (Fibroblast [1]; 24 h, replicate 2): 0% | Population Fragmented Nuclei (%) (Fibroblast [1]; 24 h, replicate 2): 72% and 63% | Population Healthy Nuclei (%) (Fibroblast [1]; 24 h, replicate 2): 23% and 34% | Population Hoechst High Intensity Objects (%) (Fibroblast [1]; 24 h, replicate 2): 40% and 33% | Population Membrane Permeable-Phenotype (%) (Fibroblast [1]; 24 h, replicate 2): 8% and 7% | Population Mitochondria Different-Phenotype (%) (Fibroblast [1]; 24 h, replicate 2): 8% and 23% | Population Mitotic Cells (%) (Fibroblast [1]; 24 h, replicate 2): 100% | Population Normal (%) (Fibroblast [1]; 24 h, replicate 2): 60% and 66% | Population Pyknosed Nuclei (%) (Fibroblast [1]; 24 h, replicate 2): 3% and 2% | Total Cell Count (Fibroblast [1]; 24 h, replicate 2): 85 and 57 | Population Apoptotic (%) (HEK-293T [2]; 12 h, replicate 1): 22% and 20% | Population Fragmented Nuclei (%) (HEK-293T [2]; 12 h, replicate 1): 18% and 14% | Population Healthy Nuclei (%) (HEK-293T [2]; 12 h, replicate 1): 59% and 50% | Population Hoechst High Intensity Objects (%) (HEK-293T [2]; 12 h, replicate 1): 16% and 20% | Population Membrane Permeable-Phenotype (%) (HEK-293T [2]; 12 h, replicate 1): 7% and 5% | Population Mitochondria Different-Phenotype (%) (HEK-293T [2]; 12 h, replicate 1): 6% and 13% | Population Mitotic Cells (%) (HEK-293T [2]; 12 h, replicate 1): 77% and 79% | Population Normal (%) (HEK-293T [2]; 12 h, replicate 1): 83% and 79% | Population Pyknosed Nuclei (%) (HEK-293T [2]; 12 h, replicate 1): 22% and 35% | Total Cell Count (HEK-293T [2]; 12 h, replicate 1): 600 and 593 | Population Apoptotic (%) (HEK-293T [2]; 12 h, replicate 2): 18% and 16% | Population Fragmented Nuclei (%) (HEK-293T [2]; 12 h, replicate 2): 5% and 9% | Population Healthy Nuclei (%) (HEK-293T [2]; 12 h, replicate 2): 86% and 85% | Population Membrane Permeable-Phenotype (%) (HEK-293T [2]; 12 h, replicate 2): 4% and 3% | Population Mitotic Cells (%) (HEK-293T [2]; 12 h, replicate 2): 81% and 83% | Population Normal (%) (HEK-293T [2]; 12 h, replicate 2): 90% and 97% | Population Pyknosed Nuclei (%) (HEK-293T [2]; 12 h, replicate 2): 8% and 4% | Total Cell Count (HEK-293T [2]; 12 h, replicate 2): 1084 and 1487 | Population Apoptotic (%) (HEK-293T [2]; 24 h, replicate 1): 28% and 17% | Population Fragmented Nuclei (%) (HEK-293T [2]; 24 h, replicate 1): 16% and 15% | Population Healthy Nuclei (%) (HEK-293T [2]; 24 h, replicate 1): 54% and 72% | Population Hoechst High Intensity Objects (%) (HEK-293T [2]; 24 h, replicate 1): 19% and 13% | Population Membrane Permeable-Phenotype (%) (HEK-293T [2]; 24 h, replicate 1): 8% | Population Mitotic Cells (%) (HEK-293T [2]; 24 h, replicate 1): 71% and 82% | Population Normal (%) (HEK-293T [2]; 24 h, replicate 1): 80% and 86% | Population Pyknosed Nuclei (%) (HEK-293T [2]; 24 h, replicate 1): 28% and 11% | Total Cell Count (HEK-293T [2]; 24 h, replicate 1): 526 and 650 | Population Apoptotic (%) (HEK-293T [2]; 24 h, replicate 2): 12% and 13% | Population Fragmented Nuclei (%) (HEK-293T [2]; 24 h, replicate 2): 11% and 31% | Population Healthy Nuclei (%) (HEK-293T [2]; 24 h, replicate 2): 79% and 66% | Population Hoechst High Intensity Objects (%) (HEK-293T [2]; 24 h, replicate 2): 11% and 4% | Population Membrane Permeable-Phenotype (%) (HEK-293T [2]; 24 h, replicate 2): 10% and 6% | Population Mitotic Cells (%) (HEK-293T [2]; 24 h, replicate 2): 87% and 86% | Population Normal (%) (HEK-293T [2]; 24 h, replicate 2): 88% and 95% | Total Cell Count (HEK-293T [2]; 24 h, replicate 2): 1133 and 2662 | Population Fragmented Nuclei (%) (U2OS [3]; 12 h, replicate 1): 3% | Population Healthy Nuclei (%) (U2OS [3]; 12 h, replicate 1): 89% and 87% | Population Hoechst High Intensity Objects (%) (U2OS [3]; 12 h, replicate 1): 4% and 3% | Population Membrane Permeable-Phenotype (%) (U2OS [3]; 12 h, replicate 1): 18% and 7% | Population Mitotic Cells (%) (U2OS [3]; 12 h, replicate 1): 56% and 88% | Population Normal (%) (U2OS [3]; 12 h, replicate 1): 95% and 96% | Population Pyknosed Nuclei (%) (U2OS [3]; 12 h, replicate 1): 7% and 6% | Population Tubulin-Different-Phenotype (%) (U2OS [3]; 12 h, replicate 1): 13% and 23% | Total Cell Count (U2OS [3]; 12 h, replicate 1): 134 and 206 | Population Fragmented Nuclei (%) (U2OS [3]; 12 h, replicate 2): 8% and 5% | Population Healthy Nuclei (%) (U2OS [3]; 12 h, replicate 2): 85% | Population Hoechst High Intensity Objects (%) (U2OS [3]; 12 h, replicate 2): 14% and 10% | Population Membrane Permeable-Phenotype (%) (U2OS [3]; 12 h, replicate 2): 21% and 13% | Population Mitochondria Different-Phenotype (%) (U2OS [3]; 12 h, replicate 2): 9% and 18% | Population Mitotic Cells (%) (U2OS [3]; 12 h, replicate 2): 83% and 28% | Population Normal (%) (U2OS [3]; 12 h, replicate 2): 85% and 89% | Population Pyknosed Nuclei (%) (U2OS [3]; 12 h, replicate 2): 5% | Population Tubulin-Different-Phenotype (%) (U2OS [3]; 12 h, replicate 2): 20% and 35% | Total Cell Count (U2OS [3]; 12 h, replicate 2): 147 and 107 | Population Healthy Nuclei (%) (U2OS [3]; 24 h, replicate 1): 90% | Population Hoechst High Intensity Objects (%) (U2OS [3]; 24 h, replicate 1): 2% | Population Mitochondria Different-Phenotype (%) (U2OS [3]; 24 h, replicate 1): 4% and 12% | Population Normal (%) (U2OS [3]; 24 h, replicate 1): 97% | Population Pyknosed Nuclei (%) (U2OS [3]; 24 h, replicate 1): 4% and 3% | Population Tubulin-Different-Phenotype (%) (U2OS [3]; 24 h, replicate 1): 12% and 25% | Total Cell Count (U2OS [3]; 24 h, replicate 1): 190 and 236 | Population Apoptotic (%) (U2OS [3]; 24 h, replicate 2): 28% and 50% | Population Fragmented Nuclei (%) (U2OS [3]; 24 h, replicate 2): 4% and 6% | Population Healthy Nuclei (%) (U2OS [3]; 24 h, replicate 2): 89% | Population Hoechst High Intensity Objects (%) (U2OS [3]; 24 h, replicate 2): 11% and 4% | Population Membrane Permeable-Phenotype (%) (U2OS [3]; 24 h, replicate 2): 20% and 11% | Population Mitochondria Different-Phenotype (%) (U2OS [3]; 24 h, replicate 2): 9% and 20% | Population Mitotic Cells (%) (U2OS [3]; 24 h, replicate 2): 71% and 50% | Population Normal (%) (U2OS [3]; 24 h, replicate 2): 88% and 95% | Population Pyknosed Nuclei (%) (U2OS [3]; 24 h, replicate 2): 5% | Population Tubulin-Different-Phenotype (%) (U2OS [3]; 24 h, replicate 2): 20% and 36% | Total Cell Count (U2OS [3]; 24 h, replicate 2): 188 and 114 | Growth Rate (HEK-293T [4]; [7]): 0 | Growth Rate (HEK-293T [4]; [8]): 0 | Growth Rate (HEK-293T [4]; [9]): 0 | Growth Rate (HEK-293T [4]; [10]): 0 | Growth Rate (Fibroblast [5]; 0 h, replicate number 2, timepoint 0 hours): 0 | Growth Rate (Fibroblast [5]; [7]): 0 | Growth Rate (Fibroblast [5]; [8]): 0 | Growth Rate (Fibroblast [5]; [9]): 0 | Growth Rate (Fibroblast [5]; [10]): 0 | Growth Rate (U2OS [6]; 0 h, replicate number 1, timepoint 0 hours): 1 | Growth Rate (U2OS [6]; [7]): 1 | Growth Rate (U2OS [6]; [8]): 1 | Growth Rate (U2OS [6]; 12 h, replicate number 2, timepoint 12 hours): 0 | Growth Rate (U2OS [6]; [9]): 0 | Growth Rate (U2OS [6]; [10]): 0
